Reference: ChEMBL document CHEMBL4270662, “Discovery of Orally Active Inhibitors of Brahma Homolog (BRM)/SMARCA2 ATPase Activity for the Treatment of Brahma Related Gene 1 (BRG1)/SMARCA4-Mutant Cancers” (J Med Chem, 2018)
Converted amounts (≈) assume the structure as drawn. The source made the active and inactive calls. No cut-off for these calls is given here.

How the values were obtained:
[1] = biological target: T1, SWI/SNF-related matrix-associated actin-dependent regulator of chromatin subfamily A member 4 (Homo sapiens, UniProt P51532); assay: Binding affinity to BRG1 ATPase-SnAC domain (unknown origin) expressed in insect sf9 cells assessed as change in melting temperature at 500 uM by DSF-assay (reference value: 0 degreeC)
[2] = biological target: T2, SWI/SNF-related matrix-associated actin-dependent regulator of chromatin subfamily A member 2 (Homo sapiens, UniProt P51531); assay: Inhibition of recombinant His10-tagged ZZ-HCV3C-BRM ATPase-SnAC (636 to 1331 residues) (unknown origin) expressed in insect sf9 cells preincubated for 5 mins followed by pCMV-dR8.91 plasmid and ATP addition measured after 60 mins by ADP-Glo assay
[3] = biological target: T1, SWI/SNF-related matrix-associated actin-dependent regulator of chromatin subfamily A member 4; assay: Inhibition of recombinant His6-tagged BRG1 ATPase-SnAC (658 to 1361 residues) (unknown origin) expressed in insect sf9 cells preincubated for 5 mins followed by pCMV-dR8.91 plasmid and ATP addition measured after 60 mins by ADP-Glo assay
[4] = biological target: T2, SWI/SNF-related matrix-associated actin-dependent regulator of chromatin subfamily A member 2; assay: Binding affinity to N-terminal MBP-fused human BRM RecA domain (705 to 960 residues) expressed in Escherichia coli BL21 Star (DE3) by ITC method
[5] = Inhibition of BRM/BRG1 mutant-dependant cell proliferation in human SKMEL5 cells after 6 days by celltiter-glo luminescent cell viability assay; assay type: cell-based; details: SK-MEL-5, 144 h
SBC-5 = assay: Antiproliferative activity against human SBC5 cells assessed as cell growth inhibition after 6 days by celltiter-glo luminescent cell viability assay; assay type: functional, cell-based; details: SBC-5, 144 h
[6] = biological target: SWI/SNF-related matrix-associated actin-dependent regulator of chromatin subfamily A member 2 (Homo sapiens, UniProt P51531, E852Q); assay: Binding affinity to N-terminal MBP-fused human BRM RecA domain E852Q mutant expressed in Escherichia coli BL21 Star (DE3) by ITC method
[7] = Inhibition of BRM/BRG1 mutant in human NCI-H1299 cells assessed as reduction in KRT80 gene expression after 24 hrs by luciferase reporter gene assay; assay type: cell-based; details: NCI-H1299, 24 h
Outline: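 NCI-H1299 cells carry NanoLuc knocked into the endogenous KRT80 locus and are grown in RPMI-1640 with 10% FBS. Plated at 500 cells/well and left overnight, then dosed over 10 points in 3-fold dilutions from 10 µM.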

[8] = Thermodynamic solubility of the compound at 1 mg/ml pH 1 after 16 to 24 hrs by shake-flask method; assay type: physicochemical; details: buffer, read-out: Therm_solubility
[9] = biological target: T2, SWI/SNF-related matrix-associated actin-dependent regulator of chromatin subfamily A member 2; assay: Inhibition of recombinant His10-tagged ZZ-HCV3C-BRM ATPase-SnAC (636 to 1331 residues) (unknown origin) expressed in insect sf9 cells preincubated for 5 mins followed by pCMV-dR8.91 and 10 times ATP addition measured after 60 mins by ADP-Glo assay
Outline: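 BRM residues 636-1331 (tag removed by HCV3C cleavage), 5 nM final, preincubated with compound for 5 min at room temperature. Reaction started with ATP at 10x Km plus 2 nM pCMV-dR8.91 plasmid, run 60 min. ADP-Glo luminescence read; IC50 by nonlinear regression of duplicate averages.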

[10] = biological target: T1, SWI/SNF-related matrix-associated actin-dependent regulator of chromatin subfamily A member 4; assay: Binding affinity to BRG1 ATPase-SnAC domain (unknown origin) expressed in insect sf9 cells assessed as change in melting temperature at 100 uM in presence of ADP by DSF-assay (reference value: 0 degreeC)
[11] = biological target: T2, SWI/SNF-related matrix-associated actin-dependent regulator of chromatin subfamily A member 2; assay: Inhibition of full length BRM ATPase (1 to 1572 residues) (unknown origin) expressed in insect sf9 cells preincubated for 5 mins followed by pCMV-dR8.91 plasmid and ATP addition measured after 60 mins by ADP-Glo assay
Outline: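 Full-length BRM (1-1572), purified from Sf9 cells by Ni or anti-FLAG affinity, then anion exchange and size exclusion. Reaction run 60 min at room temperature; ADP-Glo luminescence read-out; IC50 from duplicate means.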

[12] = biological target: T1, SWI/SNF-related matrix-associated actin-dependent regulator of chromatin subfamily A member 4; assay: Binding affinity to BRG1 ATPase-SnAC domain (unknown origin) expressed in insect sf9 cells assessed as change in melting temperature at 100 uM by DSF-assay (reference value: 0 degreeC)
[13] = biological target: T1, SWI/SNF-related matrix-associated actin-dependent regulator of chromatin subfamily A member 4; assay: Binding affinity to His6-tagged BRG1 ATPase-SnAC (658 to 1361 residues) (unknown origin) expressed in insect sf9 cells by ITC method
[14] = Thermodynamic solubility of the compound at 1 mg/ml pH 6.8 after 16 to 24 hrs by shake-flask method; assay type: physicochemical; details: buffer, read-out: Therm_solubility
[15] = biological target: T2, SWI/SNF-related matrix-associated actin-dependent regulator of chromatin subfamily A member 2; assay: Binding affinity to N-terminal avi-tagged BRM ATPase-SnAC domain (unknown origin) in presence of ADP by SPR assay
Outline: (§1)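 SPR at 10 °C: about 2000 RU of N-terminal Avi-tagged BRM ATPase-SnAC captured on a streptavidin chip, with a blank reference cell. Compound dose series injected 60 s at 100 µL/min with 120 s dissociation; data solvent-corrected, double-referenced and fit 1:1 for KD.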

[16] = biological target: T2, SWI/SNF-related matrix-associated actin-dependent regulator of chromatin subfamily A member 2; assay: Binding affinity to N-terminal avi-tagged BRM ATPase-SnAC domain (unknown origin) in absence of ADP by SPR assay; outline: as §1
Mus musculus [17] = assay: In vivo inhibition of BRM/BRG1 mutant in human RERF-LC-A1 cells xenografted in po dosed athymic nude mouse assessed as reduction in KRT80 gene expression after 7 to 24 hrs by real-time PCR method; assay type: functional, organism-based
Outline: (§2)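 RERF-LC-AI tumor-bearing nude mice received oral compound daily, suspended in 0.5% methyl cellulose and 0.5% Tween 80 in water, at 7.5 or 20 mg/kg. Tumor KRT80 mRNA was measured at several post-dose time points, including 7 h and 16 h onward.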

[18] = Inhibition of BRM/BRG1 mutant in human RERF-LC-A1 cells assessed as reduction in KRT80 gene expression after 24 hrs by luciferase reporter gene assay; assay type: cell-based
RERF-LC-AI [19] = assay: Anti-tumor activity in human RERF-LC-A1 cells xenografted in athymic nude mouse assessed as tumor growth at 30 mg/kg, po administered daily for 4 consecutive days followed by incubation for next 3 days in absence of compounds relative to control; assay type: functional
Mus musculus [20] = assay: In vivo inhibition of BRM/BRG1 mutant in human RERF-LC-A1 cells xenografted in athymic nude mouse assessed as reduction in KRT80 gene expression at 20 mg/kg, po after 16 to 24 hrs by real-time PCR method; assay type: functional, organism-based; outline: as §2
RERF-LC-AI [21] = assay: Anti-tumor activity in human RERF-LC-A1 cells xenografted in athymic nude mouse assessed as tumor growth inhibition at 7.5 mg/kg, po administered for 3 weeks measured twice per week during compound dosing relative to control; assay type: functional; details: 504 h, read-out: TGI
Outline: (§3)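 Nude mice bearing RERF-LC-AI xenografts were dosed orally with a suspension in 0.5% methyl cellulose and 0.5% Tween 80 in water. Dosing was daily for 3 weeks at 7.5 or 20 mg/kg. Tumor growth and tolerability were followed during dosing.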

Mus musculus [22] = assay: In vivo inhibition of BRM/BRG1 mutant in human RERF-LC-A1 cells xenografted in athymic nude mouse assessed as reduction in KRT80 gene expression at 20 mg/kg, po after 7 hrs by real-time PCR method; assay type: functional; outline: as §2
Mus musculus [23] = assay: In vivo inhibition of […] in human RERF-LC-A1 cells xenografted in athymic nude mouse assessed as reduction in KRT80 mRNA expression at 20 mg/kg, po measured at 16 hrs post last dose of 3 weeks of daily dosing by RT-PCR analysis; assay type: functional, organism-based; outline: as §2
Mus musculus [24] = assay: Toxicity in athymic nude mouse xenografted with human RERF-LC-A1 cells up to 20 mg/kg, po administered for 3 weeks; assay type: organism-based; details: in vivo, 504 h; outline: as §3
RERF-LC-AI [25] = assay: Anti-tumor activity in human RERF-LC-A1 cells xenografted in athymic nude mouse assessed as tumor growth inhibition at 20 mg/kg, po administered for 3 weeks measured twice per week during compound dosing relative to control; assay type: functional; details: 504 h, read-out: TGI; outline: as §3
Mus musculus [26] = assay: Time required for unbound plasma concentration to reach above in vitro unbound EC50 for reduction in BRM/BRG1 mutant-induced KRT80 gene expression in human RERF-LC-A1 cells in athymic nude mouse at 20 mg/kg, po administered daily for 3 weeks; assay type: ADME, organism-based; details: in vivo, 504 h
Outline: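 Nude mice bearing RERF-LC-AI tumors were dosed orally once daily for 3 weeks at 20 mg/kg. The dose was a suspension in 0.5% methyl cellulose and 0.5% Tween 80 in water. Unbound plasma concentrations over time were compared with the cellular KRT80 EC50.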

T1 sequence (P51532 whole entry, the tested form may be a part): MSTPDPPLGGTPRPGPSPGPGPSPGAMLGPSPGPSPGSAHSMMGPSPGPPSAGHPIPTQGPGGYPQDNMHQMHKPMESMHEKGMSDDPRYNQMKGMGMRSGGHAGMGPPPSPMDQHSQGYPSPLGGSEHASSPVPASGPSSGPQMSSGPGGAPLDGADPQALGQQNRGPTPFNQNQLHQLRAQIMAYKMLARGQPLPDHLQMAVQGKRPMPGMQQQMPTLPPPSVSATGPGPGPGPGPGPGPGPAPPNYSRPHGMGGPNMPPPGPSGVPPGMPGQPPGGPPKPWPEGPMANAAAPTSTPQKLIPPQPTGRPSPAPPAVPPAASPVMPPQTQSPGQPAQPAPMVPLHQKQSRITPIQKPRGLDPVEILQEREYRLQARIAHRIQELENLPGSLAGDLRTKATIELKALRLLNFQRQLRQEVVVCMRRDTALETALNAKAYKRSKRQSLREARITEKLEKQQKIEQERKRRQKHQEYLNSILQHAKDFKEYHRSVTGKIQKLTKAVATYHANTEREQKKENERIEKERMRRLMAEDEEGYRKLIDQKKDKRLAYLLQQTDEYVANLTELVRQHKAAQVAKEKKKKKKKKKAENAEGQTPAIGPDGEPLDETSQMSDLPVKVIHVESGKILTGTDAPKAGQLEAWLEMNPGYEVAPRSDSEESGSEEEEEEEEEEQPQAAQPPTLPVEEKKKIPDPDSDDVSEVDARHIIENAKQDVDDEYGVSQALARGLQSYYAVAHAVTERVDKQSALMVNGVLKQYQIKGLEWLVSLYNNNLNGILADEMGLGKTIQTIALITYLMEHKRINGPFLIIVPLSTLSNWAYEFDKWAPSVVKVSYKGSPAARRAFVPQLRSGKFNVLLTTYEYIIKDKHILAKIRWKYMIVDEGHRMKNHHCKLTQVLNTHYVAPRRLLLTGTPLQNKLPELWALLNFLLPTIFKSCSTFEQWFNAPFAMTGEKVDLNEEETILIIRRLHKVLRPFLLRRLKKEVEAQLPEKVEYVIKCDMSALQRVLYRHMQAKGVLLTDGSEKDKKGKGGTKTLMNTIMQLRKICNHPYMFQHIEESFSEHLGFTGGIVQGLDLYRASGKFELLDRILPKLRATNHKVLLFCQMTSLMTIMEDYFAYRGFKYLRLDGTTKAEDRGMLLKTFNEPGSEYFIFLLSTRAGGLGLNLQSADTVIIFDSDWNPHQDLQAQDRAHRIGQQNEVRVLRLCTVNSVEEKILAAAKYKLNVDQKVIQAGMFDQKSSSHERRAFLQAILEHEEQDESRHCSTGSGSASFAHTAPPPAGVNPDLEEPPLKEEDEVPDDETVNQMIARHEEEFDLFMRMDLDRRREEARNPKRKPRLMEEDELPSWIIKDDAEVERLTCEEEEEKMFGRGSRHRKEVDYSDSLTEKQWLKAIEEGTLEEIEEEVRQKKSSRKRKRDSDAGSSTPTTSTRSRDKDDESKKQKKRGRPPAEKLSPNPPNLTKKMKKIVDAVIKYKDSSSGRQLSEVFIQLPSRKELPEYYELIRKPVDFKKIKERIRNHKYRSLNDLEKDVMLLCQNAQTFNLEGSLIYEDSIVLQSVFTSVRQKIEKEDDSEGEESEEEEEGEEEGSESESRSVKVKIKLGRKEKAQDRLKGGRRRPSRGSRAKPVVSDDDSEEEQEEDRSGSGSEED
T2 sequence (P51531 whole entry, the tested form may be a part): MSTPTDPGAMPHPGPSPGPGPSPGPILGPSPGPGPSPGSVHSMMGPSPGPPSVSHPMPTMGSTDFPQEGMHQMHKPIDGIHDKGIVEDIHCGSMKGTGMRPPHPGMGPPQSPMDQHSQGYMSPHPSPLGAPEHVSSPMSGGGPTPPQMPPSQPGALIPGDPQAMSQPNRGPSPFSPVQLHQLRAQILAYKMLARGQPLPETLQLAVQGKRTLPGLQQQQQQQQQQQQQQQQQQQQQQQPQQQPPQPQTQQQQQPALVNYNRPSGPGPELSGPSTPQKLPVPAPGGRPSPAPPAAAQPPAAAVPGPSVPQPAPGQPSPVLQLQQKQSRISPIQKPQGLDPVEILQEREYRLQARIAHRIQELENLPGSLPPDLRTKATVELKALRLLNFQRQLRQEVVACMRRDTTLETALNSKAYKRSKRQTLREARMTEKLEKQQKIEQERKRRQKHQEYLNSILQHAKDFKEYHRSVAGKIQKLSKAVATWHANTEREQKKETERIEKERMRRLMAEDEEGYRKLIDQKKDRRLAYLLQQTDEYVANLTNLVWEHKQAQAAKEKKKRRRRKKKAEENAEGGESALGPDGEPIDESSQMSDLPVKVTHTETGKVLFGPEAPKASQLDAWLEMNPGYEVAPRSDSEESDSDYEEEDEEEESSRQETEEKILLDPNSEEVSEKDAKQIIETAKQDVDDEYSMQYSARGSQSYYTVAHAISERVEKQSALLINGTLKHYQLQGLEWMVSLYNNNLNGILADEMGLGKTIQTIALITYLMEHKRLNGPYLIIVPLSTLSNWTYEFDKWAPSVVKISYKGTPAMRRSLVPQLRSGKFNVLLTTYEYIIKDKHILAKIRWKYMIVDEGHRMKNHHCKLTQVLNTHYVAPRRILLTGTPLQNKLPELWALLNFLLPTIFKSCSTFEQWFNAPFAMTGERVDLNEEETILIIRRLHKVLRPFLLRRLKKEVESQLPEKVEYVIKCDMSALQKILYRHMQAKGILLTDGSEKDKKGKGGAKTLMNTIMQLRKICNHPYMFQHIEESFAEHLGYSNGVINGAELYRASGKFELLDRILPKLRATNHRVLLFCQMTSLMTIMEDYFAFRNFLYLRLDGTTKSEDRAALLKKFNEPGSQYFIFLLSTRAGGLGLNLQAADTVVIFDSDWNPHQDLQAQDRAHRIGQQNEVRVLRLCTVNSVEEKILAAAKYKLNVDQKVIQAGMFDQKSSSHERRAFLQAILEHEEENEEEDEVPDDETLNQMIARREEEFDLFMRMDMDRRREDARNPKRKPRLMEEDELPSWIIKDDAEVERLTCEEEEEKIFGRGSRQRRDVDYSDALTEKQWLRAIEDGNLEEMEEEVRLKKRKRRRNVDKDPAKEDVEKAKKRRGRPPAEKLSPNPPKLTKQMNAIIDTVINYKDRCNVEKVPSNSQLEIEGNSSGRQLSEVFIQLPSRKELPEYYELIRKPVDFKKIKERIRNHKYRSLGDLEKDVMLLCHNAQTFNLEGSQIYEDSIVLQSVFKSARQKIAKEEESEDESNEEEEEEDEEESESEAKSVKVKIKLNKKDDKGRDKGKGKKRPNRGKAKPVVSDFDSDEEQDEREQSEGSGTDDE
SWI/SNF-related matrix-associated actin-dependent regulator of chromatin subfamily A member 2 (Homo sapiens, UniProt P51531, E852Q), sequence (P51531 whole entry E852Q, the tested form may be a part): as the sequence (P51531 whole entry, the tested form may be a part) above, with E852Q counted along it

SMILES | IC50 [2] [nM] | IC50 [3] [nM] | EC50 [5] [nM] | EC50 (SBC-5) [nM] | EC50 [7] [nM] | also measured
Nc1ncnc2c1ncn2[C@@H]1O[C@H](COP(=O)(O)OP(=O)(O)O)[C@@H](O)[C@H]1O |  |  |  |  |  | ΔTm [1]: 3.1 °C
O=C(Nc1ccnc(Cl)c1)Nc1ccnc(C(F)F)c1 | 110 |  |  |  |  | 
Cc1cc(NC(=O)Nc2ccnc(Cl)c2)ccn1 | 200 | 150 |  |  |  | 
O=C(Nc1ccnc(Cl)c1)Nc1ccnc(C(F)(F)F)c1 | 60 | 30 |  |  |  | 
Cc1c[nH]c(NC(=O)Nc2ccnc(Cl)c2)n1 | > 50000 |  |  |  |  | 
O=C(Nc1ccnc(Cl)c1)Nc1cc(C(F)F)ns1 |  |  | 31 | 6300 | 360 | Kd [4]: 13 nM; Kd [6]: > 10000 nM
O=C(Nc1ccnc(Cl)c1)Nc1cc(C(F)(F)F)ns1 |  |  | 130 | > 10000 | 930 | 
O=C(Nc1ccnc(Cl)c1)Nc1ccccn1 | 3800 | 1700 |  |  |  | 
Cc1csc(NC(=O)Nc2ccnc(Cl)c2)n1 | 970 | 570 |  |  |  | 
O=C(Nc1ccncc1)Nc1ccnc(Cl)c1 | 1100 | 770 |  |  |  | solubility thermodynamic [8]: 3100 µM (≈ 771 µg/mL); inhibition [9]: Active; ΔTm [10]: 5.8 °C; IC50 [11]: 8100 nM; ΔTm [12]: 3.8 °C; Kd [13]: 280 nM; solubility thermodynamic [14]: 330 µM (≈ 82.1 µg/mL); Kd [15]: 450 nM; Activity [16]: Dose-dependent effect; Kd [16]: 87 nM
Nc1cnc(Cl)cc1NC(=O)Nc1cc(C(F)F)ns1 | < 5 | < 5 | 13 | > 10000 | 26 | solubility thermodynamic [14]: 40 µM (≈ 12.8 µg/mL)
Nc1cnc(F)cc1NC(=O)Nc1cc(C(F)F)ns1 | < 5 | < 5 | 5 | > 10000 | 10 | solubility thermodynamic [14]: 92 µM (≈ 27.9 µg/mL)
O=C(Nc1cc(C(F)F)ns1)Nc1cc(F)ncc1CO | < 5 | < 5 | 4 | > 10000 | 10 | inhibition (Mus musculus [17]): Dose-dependent effect; EC50 [18]: 10 nM; T/C (RERF-LC-AI [19]): 30%; inhibition (Mus musculus [20]): inactive; inhibition in vivo at 7.5 mg/kg (RERF-LC-AI [21]): 21%; inhibition in vivo at 20 mg/kg (Mus musculus [22]): ≤ 90%; inhibition (Mus musculus [23]): Dose-dependent effect; Activity (Mus musculus [24]): Non-Toxic; inhibition in vivo at 20 mg/kg (RERF-LC-AI [25]): 55%; solubility thermodynamic [14]: 34 µM (≈ 10.8 µg/mL); Time (Mus musculus [26]): 12 h
Cc1cc(NC(=O)Nc2ccnc(Cl)c2)sn1 |  |  | 650 | > 10000 | > 10000 | 
O=C(Nc1cc(C(F)F)ns1)Nc1cc(Cl)ncc1CO | < 5 | < 5 | 13 | > 10000 | 42 | 
